Measured values as given in ChEMBL document CHEMBL1156338 (J Med Chem, 2010).
pIC50, pKd, pKi: −log10 of the molar value.

How the values were obtained:
[1] = biological target: T1, Mitogen-activated protein kinase 14 (Homo sapiens, UniProt Q16539); assay: Inhibition of human recombinant p38alpha-mediated […] phosphorylation after 1 hr by HTRF assay
THP-1 = assay: Inhibition of LPS-induced TNFalpha production in human THP1 cells after 3 hrs; assay type: functional, cell-based
How it was run: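 THP-1 cells at 1.5 x 10^6/mL in RPMI 1640, 10% heat-inactivated FBS, NEAA, 30 μM βME. 3-fold serial compound dilutions in DMSO, then LPS stimulation for 3 h at 37 C, 5% CO2. Secreted TNF-alpha read by electrochemiluminescent immunoassay; percent of DMSO control; IC50 is the mean of at least three independent curves.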

Blood = assay: Inhibition of IL-8 production in TNFalpha challenged human whole blood after 16 to 18 hrs; assay type: functional, tissue-based
How it was run: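 Heparinized blood from healthy nonmedicated donors, 50% final in RPMI 1640 with 10% human AB serum. Ten-point compound titration preincubated 1 h at 37 C, 5% CO2, then TNF-alpha 1 nM final added for 16-18 h. Plasma IL-8 measured by electrochemiluminescent antibody sandwich assay; IC50 is the mean of at least three independent dose-response curves.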

Cytochrome P450 3A4 = Cytochrome P450 3A4 (Homo sapiens, UniProt P08684); assay: Inhibition of CYP3A4; assay type: ADME
Chain of Cytochrome P450 3A4 (P08684 whole entry): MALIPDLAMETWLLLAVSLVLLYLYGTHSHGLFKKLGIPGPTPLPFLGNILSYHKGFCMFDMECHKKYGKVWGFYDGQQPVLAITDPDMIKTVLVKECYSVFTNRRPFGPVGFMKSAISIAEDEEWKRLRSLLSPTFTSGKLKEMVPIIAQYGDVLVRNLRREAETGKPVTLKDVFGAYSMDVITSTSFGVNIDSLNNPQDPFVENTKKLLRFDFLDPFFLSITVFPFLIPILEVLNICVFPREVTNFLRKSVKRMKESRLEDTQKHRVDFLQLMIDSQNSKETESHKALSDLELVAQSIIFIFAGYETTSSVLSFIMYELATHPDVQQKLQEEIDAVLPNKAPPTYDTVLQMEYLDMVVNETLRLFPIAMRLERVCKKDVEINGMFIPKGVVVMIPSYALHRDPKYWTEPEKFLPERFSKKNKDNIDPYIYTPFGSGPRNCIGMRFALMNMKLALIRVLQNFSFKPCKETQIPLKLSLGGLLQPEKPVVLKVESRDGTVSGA

[2] = biological target: T2, Nuclear receptor subfamily 1 group I member 2 (Homo sapiens, UniProt O75469); assay: Transactivation of human PXR expressed in HepG2 cells after 24 hrs by luciferase reporter gene assay; assay type: cell-based; details: hepg2, 24 h
T2 sequence (O75469 whole entry): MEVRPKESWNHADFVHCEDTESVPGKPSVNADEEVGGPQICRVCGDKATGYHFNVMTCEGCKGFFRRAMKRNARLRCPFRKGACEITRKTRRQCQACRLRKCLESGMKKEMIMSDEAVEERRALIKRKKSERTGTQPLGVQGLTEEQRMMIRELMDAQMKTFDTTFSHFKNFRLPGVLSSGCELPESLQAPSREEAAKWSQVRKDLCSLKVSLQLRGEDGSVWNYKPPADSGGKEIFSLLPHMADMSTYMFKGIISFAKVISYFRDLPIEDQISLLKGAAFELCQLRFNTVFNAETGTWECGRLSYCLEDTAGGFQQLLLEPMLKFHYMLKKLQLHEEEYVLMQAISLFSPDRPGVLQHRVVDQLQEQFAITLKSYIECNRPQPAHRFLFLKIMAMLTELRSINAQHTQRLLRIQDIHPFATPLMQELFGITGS
How it was run: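 HepG2 cells transfected with a CYP3A4-promoter luciferase reporter and human PXR cDNA. Compound added from DMSO stocks to final 2 and 10 μM in buffer and incubated 24 h. Luciferase activity read by chemiluminescence and reported as percent of the rifampin (10 μM) positive control.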

[3] = Clearance in Sprague-Dawley rat at 2 mg/kg, iv; assay type: ADME, organism-based; design: dose 2 mg/kg, route intravenous; details: in vivo
[4] = Volume of distribution at steady state in Sprague-Dawley rat at 2 mg/kg, iv; assay type: ADME, organism-based; design: dose 2 mg/kg, route intravenous; details: in vivo, read-out: Vdss
[5] = Half life in Sprague-Dawley rat at 2 mg/kg, iv; assay type: ADME, organism-based; design: dose 2 mg/kg, route intravenous; details: in vivo
[6] = AUC (0 to infinity) in Sprague-Dawley rat at 2 mg/kg, po; assay type: ADME, organism-based; design: time infinity, dose 2 mg/kg, route oral; details: plasma
[7] = Oral bioavailability in Sprague-Dawley rat at 2 mg/kg; assay type: ADME, organism-based; details: in vivo
[8] = biological target: Vascular endothelial growth factor receptor 2 (Homo sapiens, UniProt P35968); assay: Binding affinity to Kdr by scintillation proximity assay
Chain of Vascular endothelial growth factor receptor 2 (P35968 whole entry): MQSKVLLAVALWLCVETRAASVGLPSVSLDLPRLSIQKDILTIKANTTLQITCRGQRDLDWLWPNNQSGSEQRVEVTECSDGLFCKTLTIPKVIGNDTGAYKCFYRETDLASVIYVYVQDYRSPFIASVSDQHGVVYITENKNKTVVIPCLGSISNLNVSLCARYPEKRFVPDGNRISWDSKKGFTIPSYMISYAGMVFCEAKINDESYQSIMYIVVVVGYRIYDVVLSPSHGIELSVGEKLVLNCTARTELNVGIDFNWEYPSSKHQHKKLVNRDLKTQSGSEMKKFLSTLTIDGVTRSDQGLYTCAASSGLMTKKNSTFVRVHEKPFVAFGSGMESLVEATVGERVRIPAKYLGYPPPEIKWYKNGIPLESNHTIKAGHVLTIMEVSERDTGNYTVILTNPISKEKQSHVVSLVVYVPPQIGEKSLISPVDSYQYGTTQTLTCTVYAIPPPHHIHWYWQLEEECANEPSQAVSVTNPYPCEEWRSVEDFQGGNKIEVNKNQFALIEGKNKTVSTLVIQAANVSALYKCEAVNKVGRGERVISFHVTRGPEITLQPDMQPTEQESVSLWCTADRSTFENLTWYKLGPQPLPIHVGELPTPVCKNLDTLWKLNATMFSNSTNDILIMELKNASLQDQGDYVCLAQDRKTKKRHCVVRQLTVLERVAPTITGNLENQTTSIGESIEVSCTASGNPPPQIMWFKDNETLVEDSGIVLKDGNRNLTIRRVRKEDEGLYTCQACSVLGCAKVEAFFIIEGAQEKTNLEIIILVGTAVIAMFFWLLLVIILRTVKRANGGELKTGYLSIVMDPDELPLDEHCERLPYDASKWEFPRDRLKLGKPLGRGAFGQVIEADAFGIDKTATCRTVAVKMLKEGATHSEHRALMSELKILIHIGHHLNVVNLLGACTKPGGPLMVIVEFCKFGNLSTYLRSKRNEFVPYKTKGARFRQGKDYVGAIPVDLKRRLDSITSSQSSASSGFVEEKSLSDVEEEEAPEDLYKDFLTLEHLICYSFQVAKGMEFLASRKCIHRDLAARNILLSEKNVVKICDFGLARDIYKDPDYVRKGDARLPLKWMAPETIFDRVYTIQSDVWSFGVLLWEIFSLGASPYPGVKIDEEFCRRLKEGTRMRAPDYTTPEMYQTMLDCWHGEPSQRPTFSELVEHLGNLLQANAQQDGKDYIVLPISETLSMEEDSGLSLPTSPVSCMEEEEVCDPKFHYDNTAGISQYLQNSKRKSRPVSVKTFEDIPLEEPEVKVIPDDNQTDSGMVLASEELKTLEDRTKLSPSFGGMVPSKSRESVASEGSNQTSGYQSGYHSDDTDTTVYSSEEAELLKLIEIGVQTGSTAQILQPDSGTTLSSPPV

[9] = biological target: Tyrosine-protein kinase Lck (Homo sapiens, UniProt P06239); assay: Binding affinity to Lck by scintillation proximity assay
Chain of Tyrosine-protein kinase Lck (P06239 whole entry): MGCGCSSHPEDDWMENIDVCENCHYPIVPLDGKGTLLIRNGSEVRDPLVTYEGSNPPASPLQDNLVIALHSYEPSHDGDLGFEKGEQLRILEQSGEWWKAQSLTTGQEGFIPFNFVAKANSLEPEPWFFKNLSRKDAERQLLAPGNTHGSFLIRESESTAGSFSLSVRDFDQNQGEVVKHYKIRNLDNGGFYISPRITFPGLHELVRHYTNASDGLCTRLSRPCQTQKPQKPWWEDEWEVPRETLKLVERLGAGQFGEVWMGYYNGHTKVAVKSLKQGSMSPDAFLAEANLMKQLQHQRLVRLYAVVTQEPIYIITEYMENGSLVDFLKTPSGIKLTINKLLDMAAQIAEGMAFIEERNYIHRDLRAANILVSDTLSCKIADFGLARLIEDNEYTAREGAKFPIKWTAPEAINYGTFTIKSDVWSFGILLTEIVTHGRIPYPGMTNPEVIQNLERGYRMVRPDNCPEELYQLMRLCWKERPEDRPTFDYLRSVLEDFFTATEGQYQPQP

[10] = biological target: Mast/stem cell growth factor receptor Kit (Homo sapiens, UniProt P10721); assay: Binding affinity to c-Kit by scintillation proximity assay
Chain of Mast/stem cell growth factor receptor Kit (P10721 whole entry): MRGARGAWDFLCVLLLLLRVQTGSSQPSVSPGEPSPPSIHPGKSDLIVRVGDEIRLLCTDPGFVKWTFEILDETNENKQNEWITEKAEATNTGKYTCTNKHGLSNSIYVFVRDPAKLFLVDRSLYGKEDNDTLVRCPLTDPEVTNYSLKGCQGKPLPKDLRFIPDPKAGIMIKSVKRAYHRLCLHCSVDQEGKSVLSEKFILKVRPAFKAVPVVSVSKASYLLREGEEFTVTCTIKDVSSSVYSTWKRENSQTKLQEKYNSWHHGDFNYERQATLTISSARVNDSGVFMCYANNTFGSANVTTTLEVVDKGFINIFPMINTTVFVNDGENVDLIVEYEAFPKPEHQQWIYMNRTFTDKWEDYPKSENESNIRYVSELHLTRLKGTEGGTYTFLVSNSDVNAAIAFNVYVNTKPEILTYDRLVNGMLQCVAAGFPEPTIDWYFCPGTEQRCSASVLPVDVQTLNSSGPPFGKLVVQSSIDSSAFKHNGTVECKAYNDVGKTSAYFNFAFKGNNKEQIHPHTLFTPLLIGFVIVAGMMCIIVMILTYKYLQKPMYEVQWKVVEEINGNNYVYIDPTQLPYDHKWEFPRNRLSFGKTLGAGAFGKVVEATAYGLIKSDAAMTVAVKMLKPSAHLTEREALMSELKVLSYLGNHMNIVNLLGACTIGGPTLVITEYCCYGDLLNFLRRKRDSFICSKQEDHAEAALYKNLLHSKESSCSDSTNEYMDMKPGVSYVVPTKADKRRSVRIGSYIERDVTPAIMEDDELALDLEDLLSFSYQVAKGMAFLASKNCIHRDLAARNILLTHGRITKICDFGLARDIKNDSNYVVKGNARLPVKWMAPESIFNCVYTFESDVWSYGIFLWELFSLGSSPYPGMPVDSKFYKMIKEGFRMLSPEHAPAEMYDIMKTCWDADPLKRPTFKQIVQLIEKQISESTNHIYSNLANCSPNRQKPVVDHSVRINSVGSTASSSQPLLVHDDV

[11] = Plasma protein binding in human by ultrafiltration method; assay type: ADME, cell-free; details: read-out: PPB (converted)
[12] = Plasma protein binding in rat by ultrafiltration method; assay type: ADME, cell-free; details: read-out: PPB (converted)
in vitro [13] = details: human, Caco-2
in vitro [14] = details: human, Caco-2; remark: listed apart in the source
[15] = biological target: T1, Mitogen-activated protein kinase 14; assay: Binding affinity to p38alpha by scintillation proximity assay
[16] = Homo sapiens, THP-1, 3 h, read-out: IC50
[17] = Homo sapiens, Blood, read-out: IC50

T1 sequence (Q16539 whole entry): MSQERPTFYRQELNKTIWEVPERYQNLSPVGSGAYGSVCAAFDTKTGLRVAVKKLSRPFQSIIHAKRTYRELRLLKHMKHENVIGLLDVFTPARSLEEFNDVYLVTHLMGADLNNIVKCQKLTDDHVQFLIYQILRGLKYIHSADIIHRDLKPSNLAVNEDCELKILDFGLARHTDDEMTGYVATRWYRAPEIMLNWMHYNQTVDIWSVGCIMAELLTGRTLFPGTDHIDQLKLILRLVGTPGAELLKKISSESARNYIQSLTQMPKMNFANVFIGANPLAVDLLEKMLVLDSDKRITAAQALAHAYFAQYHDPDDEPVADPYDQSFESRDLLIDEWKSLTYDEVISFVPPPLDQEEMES

Row | Structure (SMILES) | pKi [1] | pIC50 (THP-1; [16]) | pIC50 (Blood; [17]) | clearance [3] [mL/min/kg] | Vd [4] [L/kg] | half-life [5] [h] | AUC(0-inf) [6] [ng·h/mL] | bioavailability [7] [%] | further results
1 | CCn1c(=O)c(-c2cc(C(=O)NC3CC3)ccc2C)cc2cnn(-c3ccc(F)cc3F)c21 | 9.22 | 9.30 | 8.62 |  |  |  |  |  | pIC50 (Cytochrome P450 3A4): 5.80; Activity [2]: Not Active
2 | Cc1ccc(C(=O)NC2CC2)cc1-c1cc2cnn(-c3ncccc3C(F)(F)F)c2n(C)c1=O | 8.64 | 7.84 | 7.62 |  |  |  |  |  | 
3 | Cc1ccc(C(=O)NC2CC2)cc1-c1cc2cnn(-c3cc(F)ccc3F)c2n(C)c1=O | 8.72 | 8.80 | 8.43 | 4.12 | 0.955 | 2.2 | 782 | 10 | 
4 | Cc1ccc(C(=O)NC2CC2)cc1-c1cc2c(C)nn(-c3c(F)cccc3F)c2n(C)c1=O | 8.10 | 8.57 | 7.40 |  |  |  |  |  | 
5 | Cc1ccc(C(=O)NC2CC2)cc1-c1cc2cnn(-c3ccccc3Cl)c2n(C)c1=O | 9.05 | 8.96 | 8.06 |  |  |  |  |  | 
6 | Cc1c(F)cc(C(=O)NC2CC2)cc1-c1cc2cnn(-c3c(F)cccc3F)c2n(C)c1=O | 9.10 | 9.40 | 8.77 |  |  |  |  |  | 
7 | Cc1ccc(C(=O)NC2CC2)cc1-c1cc2cnn(-c3ccc(F)cc3F)c2n(C)c1=O |  | 8.82 | 8.41 | 2.88 | 1.69 | 7.7 | 5120 | 73 | pKd [8]: 4.40; pKd [9]: 4.40; pKd [10]: 4.89; fraction unbound [11]: 0.07; fraction unbound [12]: 0.075; Papp A→B (in vitro [13]): 20 ×10⁻⁶ cm/s; Papp B→A (in vitro [14]): 29 ×10⁻⁶ cm/s
8 | Cc1ccc(C(=O)NC2CC2)cc1-c1cc2cnn(-c3ccccc3F)c2n(C)c1=O |  |  |  |  |  |  |  |  | pKd [15]: 9.74; pKd [8]: 4.40; pKd [9]: 4.40; pKd [10]: 5.77
9 | Cn1c(=O)c(-c2cc(C(=O)NC3CC3)ccc2Cl)cc2cnn(-c3c(F)cccc3F)c21 |  | 9.05 |  | 2.75 | 1.47 | 6.3 | 8860 | 73 | fraction unbound [11]: 0.038; fraction unbound [12]: 0.032
10 | Cc1ccc(C(N)=O)cc1-c1cc2cnn(-c3c(F)cccc3F)c2n(C)c1=O | 8.82 | 8.41 | 8.19 | 5.2 | 1.1 | 2.4 | 2390 | 37 | 
11 | Cc1ccc(C(=O)O)cc1-c1cc2cnn(-c3c(F)cccc3F)c2n(C)c1=O | 6.34 | 6.20 | < 5.60 |  |  |  |  |  | 
12 | Cc1ccc(C(=O)NC2(C)CC2)cc1-c1cc2cnn(-c3c(F)cccc3F)c2n(C)c1=O | 8.77 | 8.57 | 7.96 |  |  |  |  |  | 
13 | Cc1ccc(C(=O)NC2CC2)cc1-c1cc2cnn(-c3ccccc3C)c2n(C)c1=O | 8.72 | 8.40 | 7.92 |  |  |  |  |  | 
14 | Cc1ccc(C(=O)NC2CC2)cc1-c1ccc2c(-c3ccccc3F)nncc2c1 |  |  |  |  |  |  |  |  | pKd [15]: 10.30; pKd [8]: 6.49; pKd [9]: 6.28; pKd [10]: 8.62
15 | CNc1noc2c(-c3cc4cnn(-c5c(F)cccc5F)c4n(C)c3=O)c(C)ccc12 | 8.70 |  |  | 17.6 | 1.89 | 3.5 | 515 | 27 | pIC50 (THP-1; thp-1): 8.92; pIC50 (Blood): 8.27
16 | Cc1ccc(C(=O)Nc2ccon2)cc1-c1cc2cnn(-c3c(F)cccc3F)c2n(C)c1=O | 9.00 | 9.52 | 8.82 |  |  |  |  |  | 
